Myeloid diff 2: promotes myeloid progenitor differentiation; 360,000 tested, 1% active; calls only at 10 µM; ER-HoxA9 myeloid progenitors, lysozyme-GFP differentiation, flow cytometry;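 active = normalized GFP-positive differentiation at or above the plate's own cutoff, the solvent-only control mean plus 3 SD; inconclusive = no clear call, values can overlap the other calls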;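 note: cells exposed to compound for four days before flow analysis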
CSN deneddyl inh: inhibitors of human CSN-mediated cullin deneddylation. Q92905. inhibition, % at 12.5 µM. Purified CSN, SCF-Nedd8-OG deneddylation, fluorescence polarization. 360,000 tested, 0.38% active. AID 651999;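 active = pattern-corrected inhibition above about 35%, with an unprinted fluorescence ratio check between 0.5 and 1.5, limit read from the data, passing the limit was not always enough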;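 note: 0% = enzyme with substrate and 100% = substrate without enzyme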
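assay system = purified human Csn5 enzyme expressed in HEK293T cells | amount = 0.24 nM enzyme | buffer or medium = Tris/NaCl/DTT buffer, pH 7.5 | reagent = 10 nM SCFSkp2-Nedd8OG | compound = one concentration, 12.5 µM, 0.25% DMSO | times = 90 min reaction at room temperature | signal = FP | read-out basis = % inhibition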
HNF4A DNA FP: change in binding of human HNF4 alpha to DNA; P41235; HNF4a-FITC DNA binding, fluorescence polarization, 1 h; activity change, % at 10 µM; 360,000 tested, 0.3% active; AID 1224865; in the data active = activity change above about 30%, passing the limit was not always enough
Target sequence (P41235 whole entry, looked up): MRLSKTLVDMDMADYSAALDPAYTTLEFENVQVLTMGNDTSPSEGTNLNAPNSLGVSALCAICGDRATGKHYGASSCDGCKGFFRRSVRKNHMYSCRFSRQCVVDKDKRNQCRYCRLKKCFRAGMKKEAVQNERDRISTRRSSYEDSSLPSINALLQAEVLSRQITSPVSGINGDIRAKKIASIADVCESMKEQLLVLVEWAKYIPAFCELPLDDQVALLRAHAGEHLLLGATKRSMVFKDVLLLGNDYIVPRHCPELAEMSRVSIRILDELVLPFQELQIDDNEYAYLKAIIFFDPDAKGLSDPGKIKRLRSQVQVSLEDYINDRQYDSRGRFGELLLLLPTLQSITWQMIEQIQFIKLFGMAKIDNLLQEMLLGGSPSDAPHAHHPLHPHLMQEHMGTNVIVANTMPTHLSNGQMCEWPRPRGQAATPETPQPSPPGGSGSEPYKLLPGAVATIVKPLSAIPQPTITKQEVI
Rpn11 inh: inhibitors of human proteasome Rpn11 | O00487 | human 26S proteasome, Ub4-pepOG fluorescence polarization; 20S core pre-blocked with epoxomicin | inhibition, % at 20 µM | 360,000 tested, 0.59% active | AID 588493;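 active = inhibition at 20 µM, scaled to each plate's controls, above about 33%, limit read from the data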
Target sequence (O00487 whole entry, looked up): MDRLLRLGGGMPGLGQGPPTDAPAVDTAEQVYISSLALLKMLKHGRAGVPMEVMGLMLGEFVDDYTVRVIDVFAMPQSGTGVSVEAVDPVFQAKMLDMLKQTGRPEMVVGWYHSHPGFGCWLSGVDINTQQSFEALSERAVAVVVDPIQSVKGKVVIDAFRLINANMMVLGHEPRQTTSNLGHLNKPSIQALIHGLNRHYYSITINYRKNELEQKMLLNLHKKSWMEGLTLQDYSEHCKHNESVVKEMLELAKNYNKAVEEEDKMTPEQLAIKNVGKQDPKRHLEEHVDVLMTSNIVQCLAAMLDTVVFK
TPT1 inhibitor: blocks Candida albicans tRNA 2'-phosphotransferase; recombinant caTPT1, FP RNA substrate dephosphorylation; AID 1962; inhibition, % at 5 µM; 300,000 tested, 0.81% active;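 active = inhibition above the mean of all tested compounds plus 3 SD, set per screening campaign, cut at about 24% in these data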;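 note: plate controls were DMSO alone for no effect and ferristatin control at 100 nM for full effect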
Rpn11 inh conf: confirmation of human proteasome Rpn11 inhibitors. purified human 26S proteasome, Ub4-pepOG fluorescence polarization; proteasome pretreated with epoxomicin. shares compounds with Rpn11 inh. AID 602318. 1,900 tested, 29% active. inhibition, % at 20 µM
MMP-2 inh: blocks human MMP-2, flagging nonselective RPN11 hits; inhibition, % at 20 µM; AID 602330; recombinant MMP-2, FRET peptide cleavage fluorescence; shares compounds with Rpn11 inh; 1,900 tested, 4% active;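 note: human MMP-2 activated beforehand with APMA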
Thrombin inh: blocks bovine thrombin, flagging nonselective RPN11 hits; shares compounds with Rpn11 inh; bovine thrombin cleavage of Ub4-pepOG, fluorescence polarization; inhibition, % at 20 µM; 1,900 tested, 13% active;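 active = mean inhibition at least 40% at 20 µM, or signal 3 deviations below plate average, so some actives read negative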;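 note: plate controls were thrombin with DMSO for no effect and buffer wells lacking thrombin for full effect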
The depositor's hits bear a star; i = inactive; u = inconclusive; x = no result given; + = active, no number. Shown are actives, neighbours in structure and some others; about 2.3% of the full set was active somewhere. Cut-off read from the data, not from the text of the source, unless noted: active = inhibition above about 40%; inactive = the rest.

SMILES | Myeloid diff 2 | CSN deneddyl inh | HNF4A DNA FP | Rpn11 inh | TPT1 inhibitor | Rpn11 inh conf | MMP-2 inh | Thrombin inh
CN(C)CCCNc1ccc(-c2n[nH]c(=O)c3ccccc23)cc1[N+](=O)[O-] | i | 4.0 | 2.2 | 56.1* | -6.4 | 7.8 | -11.1 | -15.9
COc1ccc(/C=C2\N=C3CCCCCN3C2=O)cc1OC | i | 6.2 | 3.5 | -2.9 | -5.2 | x | x | x
COCCN(C(=O)COC(=O)CCc1nc2ccccc2s1)c1c(N)n(Cc2ccccc2)c(=O)[nH]c1=O | i | -2.4 | 0.7 | -3.8 | -0.8 | x | x | x
O=C(CCl)NCCN1C(=O)S/C(=C\c2cccnc2)C1=O | i | 62.0* | 12.1 | 45.7* | 1.1 | 52.9* | 23.4 | -11.3
C[C@H](CO)N1C[C@H](C)[C@@H](CN(C)Cc2ccc(Cl)c(Cl)c2)OCc2cnnn2CCCC1=O | i | -2.9 | 1.0 | 0.6 | x | x | x | x
CC1=NN2C(=N)/C(=C\c3cc(C)n(-c4ccccc4)c3C)C(=O)N=C2S1 | i | 5.0 | 10.0 | -0.5 | 1.5 | x | x | x
O=C(C[n+]1ccc(C(=O)N/N=C/c2ccc(O)cc2)cc1)c1ccccc1 | i | 1.9 | 6.6 | 104.5* | 7.8 | 0.2 | 12.7 | -14.3
O=C(CSc1ccccc1C(=O)O)NCC1CCCCC1 | i | 1.7 | 2.8 | -2.1 | 1.5 | x | x | x
O=C(Nc1ccc(-n2cnnn2)cc1)c1cn2ccccc2n1 | i | 45.6* | 21.0 | 87.1* | 0.7 | 35.9 | -111.8 | -14.7
CC(C)NC(=S)N/N=C/c1sc(N2CCCCC2)nc1-c1cccs1 | i | 1.3 | 40.9* | 53.2* | 10.7 | 46.4* | 33.5 | 7.9
COc1ccc(N=C2S/C(=C\c3ccc(C)s3)C(=O)N2CC(C)C)cc1 | i | 1.9 | 3.2 | 100.3* | -1.1 | -3.5 | -3.0 | 2.6
COc1ccc2c(c1)CCC1C2=NN(/C(C)=C/C(C)=O)C1c1cccc(F)c1 (stereo not drawn) | i | 15.5 | 76.2* | 80.0* | 13.9 | 22.9 | 8.2 | 17.1
COc1cc2sc3ccc(C#Cc4ccccn4)cc3c(=O)c2cc1OC | i | 54.4* | 174.8 | 55.7* | 2.7 | -14.6 | -37.7 | -2.8
Nc1c(C(=O)NCc2ccc3c(c2)OCO3)c2nc3ccccc3nc2n1CCCN1CCOCC1 | x | 4.2 | 3.8 | 50.7* | 11.5 | 24.7 | -25.5 | -5.3
CCOC(=O)Cc1csc(NC(=O)c2sc3nc4c(C)cc(C)cc4cc3c2N)n1 | i | 3.6 | 39.6* | 47.6* | 12.1 | 24.4 | -17.1 | -1.6
Cn1c(N)c(C(=O)COC(=O)CNC(=O)c2ccccc2)c(=O)n(C)c1=O | i | 2.2 | -0.3 | -3.5 | x | x | x | x
Cc1nn(-c2ccccc2)c(Cl)c1/C=N/NC(=O)c1cccc(S(=O)(=O)N2CCCC2)c1 | i | 13.6 | 34.0 | 40.4* | 1.9 | 28.3 | 30.8 | -10.1
COc1ccc(Br)cc1C(=O)Nc1cccc(-c2nnc(-c3ccco3)o2)c1 | x | 114.7* | 48.6* | 120.9* | 0.0 | 31.9 | -39.7 | 1.9
COC(=O)C(Sc1ccc(Cl)cc1)C1SC(=S)N(Cc2ccccc2)C1=O (stereo not drawn) | i | 3.1 | 12.9 | 55.5* | x | -13.4 | -4.8 | -5.5
COc1ccc(F)c(CN2CCC(n3nccc3NC(=O)CCCc3ccccc3)CC2)c1 | i | 2.4 | 7.0 | 35.2* | -2.5 | -7.0 | -13.9 | -11.5
Cc1ccc(-n2nnc3c(=O)n(CC(=O)c4ccccc4)cnc32)cc1 | i | 0.9 | -1.5 | 5.7 | -5.1 | x | x | x
Cc1cc2ncn(/N=C/c3ccc([N+](=O)[O-])o3)c2cc1C | x | 10.6 | 6.5 | 49.7* | -2.9 | 50.3* | -22.4 | 20.3
Oc1cc(Br)ccc1C=Nc1ccc(N2CCCCC2)cc1 | i | -2.3 | 36.7* | 47.6* | 0.2 | 24.7 | -25.8 | 9.4
Cc1ccc(S(=O)(=O)N2CCC(C(=O)OCC(=O)Nc3cc(S(C)(=O)=O)ccc3Cl)CC2)cc1C | i | 0.8 | 5.5 | -0.2 | 1.1 | x | x | x
CCOc1ccc(C2C(C(=O)c3ccc(C)o3)=C(O)C(=O)N2c2nc(C)c(C(=O)OC)s2)cc1 (stereo not drawn) | u | 21.5 | 19.4 | 41.9* | 20.2 | -17.4 | -56.2 | -7.4
SMILES | Myeloid diff 2 | CSN deneddyl inh | HNF4A DNA FP | Rpn11 inh | TPT1 inhibitor | Rpn11 inh conf | MMP-2 inh | Thrombin inh
C[C@H](CO)N1C[C@H](C)[C@@H](CN(C)C(=O)Nc2cccc(F)c2)Oc2ncc(Br)cc2C1=O | i | 0.1 | -1.3 | 78.8* | x | 8.1 | -19.7 | -0.1
CC(C)C[C@H]1CN(CCCC[C@H]2CNC(=O)C(=O)N2CC2CCCCC2)C(=O)C(=O)N1Cc1ccccc1 | i | -0.8 | -2.8 | x | x | x | x | x
CC1(C)CC(=O)C=C(Nc2ccc(O)c(C(=O)O)c2)C1 | i | -9.1 | 0.3 | 2.3 | -5.5 | x | x | x
O=C(c1ccnc(Cl)c1)N1CCCC(N2CCN(c3ccccc3F)CC2)C1 (stereo not drawn) | i | 1.0 | 1.8 | 53.5* | 2.0 | 4.0 | -25.6 | -11.6
CC(C)(C)NC(=O)C1C(c2ccccc2)=Nc2ccccc2N1C(=O)c1ccc(C(F)(F)F)cc1 (stereo not drawn) | i | 2.4 | -2.0 | x | x | x | x | x
CC(=O)N1CCN(C(=O)CNC(=O)c2ccc(C)s2)CC1 | i | 2.3 | 0.1 | -2.8 | x | x | x | x
O=C(N/N=C/c1ccncc1)c1cccc(NC(=O)c2ccc(Cl)cc2)c1 | i | 77.8* | 11.5 | 73.1* | -1.5 | 47.0* | -1.1 | 0.3
CCCN(C)C[C@H]1OCc2cnnn2CCCC(=O)N([C@H](C)CO)C[C@@H]1C | i | 0.4 | 1.1 | -4.4 | x | x | x | x
CCN(CC)C(=O)C1=C(C)N(Cc2ccccc2)C(=O)C(CC(=O)NC2CCCCC2)C1 (stereo not drawn) | i | -1.8 | -4.2 | 1.0 | x | x | x | x
Cc1cc(N2C(=O)C(O)=C(C(=O)c3cc4ccccc4o3)C2c2ccc(OC(C)C)cc2)no1 (stereo not drawn) | i | -1.4 | 0.2 | -0.2 | 1.1 | x | x | x
COc1ccc(CCNc2ccc(C(CC(N)=O)NC(=O)Cc3ccc(Br)cc3)cc2[N+](=O)[O-])cc1 (stereo not drawn) | i | 3.6 | 20.1 | 54.6* | 19.9 | 16.1 | -21.2 | -20.4
CCN1CCN(S(=O)(=O)c2ccc(Cl)c(C(=O)NCc3nc4ccccc4[nH]3)c2)CC1 | i | 4.8 | -1.1 | 3.8 | x | x | x | x
O=c1c2oc3nc4c(cc3c2ncn1CCCc1ccccc1)CCCC4 | i | -1.0 | -0.7 | -0.8 | -0.4 | x | x | x
COc1ccc(/C=C2\SC(=S)N(C(Cc3ccccc3)C(=O)O)C2=O)cc1 (stereo not drawn) | i | -15.8 | -0.2 | 7.2 | x | x | x | x
O=C(Nc1ccc2c(c1)nc1n2CCOC1)C1CCCCC1 | i | 0.6 | 0.0 | + | -5.1 | -0.2 | -21.5 | -8.9
COc1ccc(/C=C2\SC(=S)N(CCC(=O)Nc3ccc(O)cc3)C2=O)cc1 | i | -2.5 | -5.4 | -2.0 | 2.9 | x | x | x
COc1cc(-c2nnc(COc3ccc4ccccc4c3)o2)cc(OC)c1OC | i | -0.2 | -0.6 | -6.0 | -1.3 | x | x | x
Cc1ccc(-c2nc3cc(C)c(Br)c(C)n3c2Cc2ccsc2)cc1 | i | -0.6 | 0.2 | x | x | x | x | x
O=C(O)C(Cc1ccccc1)N1C(=O)/C(=C/C=C/c2ccco2)SC1=S (stereo not drawn) | i | 77.0 | -34.2 | 175.0* | x | 178.3* | 36.4 | 53.5*
O=C(Nc1ccc2c(c1)CCC2)c1ccc(Br)o1 | i | 4.1 | -5.4 | 96.7* | -7.0 | -19.1 | 10.7 | -1.4
